OX1R antag-1: OX1R (human) antagonism; 1.8% of 330,000 active; O43613; OX1R-expressing cells, FRET antagonist read-out; AID 485270; inhibition, % at 6.6 µM; in the data active means inhibition mostly above about 38%, no sharp cut-off; inactive means mostly below about 40%;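 further: 0% = agonist challenge alone and 100% = reference antagonist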
Target sequence (O43613 whole entry, looked up): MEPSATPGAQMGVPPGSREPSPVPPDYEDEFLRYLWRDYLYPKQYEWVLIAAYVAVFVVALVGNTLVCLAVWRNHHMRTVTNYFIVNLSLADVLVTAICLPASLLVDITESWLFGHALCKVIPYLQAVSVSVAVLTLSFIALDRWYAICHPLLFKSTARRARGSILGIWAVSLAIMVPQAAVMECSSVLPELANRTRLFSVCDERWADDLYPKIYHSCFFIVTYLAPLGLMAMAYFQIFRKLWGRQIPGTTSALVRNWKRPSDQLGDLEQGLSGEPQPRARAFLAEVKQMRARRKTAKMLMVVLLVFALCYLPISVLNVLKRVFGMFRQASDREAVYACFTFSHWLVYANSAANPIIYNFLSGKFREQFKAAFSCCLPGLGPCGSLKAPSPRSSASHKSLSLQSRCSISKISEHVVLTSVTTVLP
TAAR1 agonist: human TAAR1 agonism; CHO RD-HGA16 TAAR1, Fluo-8 calcium fluorescence; vehicle wells 0%, saturating PEA agonist 100%; activation, % at 3 µM; 0.99% of 360,000 active; AID 624467;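 active means activation above the mean activation of all test compounds in the run plus 3 SD, cut at about 38% in these data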
Target sequence (Q96RJ0 whole entry, looked up): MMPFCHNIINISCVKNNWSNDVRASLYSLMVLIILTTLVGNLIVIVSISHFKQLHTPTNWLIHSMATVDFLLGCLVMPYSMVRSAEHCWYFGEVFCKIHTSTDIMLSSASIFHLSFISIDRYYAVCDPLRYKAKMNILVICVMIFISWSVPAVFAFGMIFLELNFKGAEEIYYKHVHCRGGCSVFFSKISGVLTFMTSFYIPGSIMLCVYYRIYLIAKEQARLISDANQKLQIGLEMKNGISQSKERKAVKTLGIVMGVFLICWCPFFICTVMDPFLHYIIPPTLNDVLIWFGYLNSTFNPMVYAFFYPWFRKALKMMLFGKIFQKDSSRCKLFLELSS
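Benchmarks: low control DMSO, high control PEA (EC100); System: CHO RD-HGA16 cells carrying human TAAR1 plus Gα16; Detection: Fluo-8 fluorescence, 5 s baseline then 140 s kinetic read; Schedule: 17-24 h plating, Fluo-8 75 min 37 °C, 30 min RT; Read-out basis: % activation from peak over basal fluorescence ratio, DMSO-to-PEA scaled.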
CHO parental Ca: signal in parental CHO cells, OX1R antagonist counter-screen. parental CHO-K1, ATP-induced calcium, Fluo-8 fluorescence. inhibition, % at 5.6 µM. 0.63% of 330,000 active;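 active means inhibition above that plate's mean sample inhibition plus 3 SD, cut at about 26% in these data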;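 further: 0% = ATP-challenged DMSO wells and 100% = DMSO wells without ATP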
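Assay system – parental CHO cells · Reagent – ATP stimulus · Detection – intracellular calcium via Fluo-8 no-wash fluorescent dye · Evaluation – percent inhibition of ATP-evoked calcium rise, normalized to controls · Controls – ATP wells versus no-ATP DMSO wells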
OX1R antag-2: antagonists of human orexin 1 receptor; inhibition, % at 5 µM; 0.43% of 330,000 active; CHO/OX1R cells, Fluo-8 calcium fluorescence, orexin A; O43613;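 active means inhibition above its plate's threshold, mean inhibition of all tested compounds on the plate plus 3 SD, cut at about 37% in these data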;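 further: 0% = orexin A challenge wells and 100% = SB-334867-A antagonist wells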
TAAR1 antag: antagonists of human TAAR1. Q96RJ0. CHO RD-HGA16 TAAR1, Fluo-8 calcium fluorescence, antagonist. inhibition, % at 3 µM. 1.5% of 360,000 active. AID 624466;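 active means inhibition above a per-plate cutoff, the mean inhibition of test compounds on that plate plus 3 SD, cut at about 49% in these data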;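 further: 0% = DMSO plus EC80 beta-PEA response and 100% = DMSO alone without agonist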
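System: CHO RD-HGA16 cells bearing hTAAR1. Reagent: EC80 β-phenethylamine stimulus. Schedule: seeding 17-24 h prior, 75-min 37 °C, 30-min RT dye loading. Signal: Fluo-8 intracellular calcium dye fluorescence, real-time kinetic reads. Read-out: % inhibition from peak post-agonist over basal fluorescence ratio. Benchmarks: vehicle wells and EC80 agonist wells. Replicates: n of 1.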
GPR7 antagonist: antagonists of human GPR7 (neuropeptides B/W receptor 1). P48145. GPR7-expressing cells, fluorescence antagonist assay. inhibition, % at 4.4 µM. 1.1% of 290,000 active. AID 1861; in the data active means inhibition above about 16%, passing the limit was not always enough;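 further: cells stimulated with the agonist NPW; 0% = agonist with vehicle and 100% = vehicle without agonist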
TAAR1 nonsel count: counter-screen for TAAR1 antagonists: nonselective antagonists; shares compounds with TAAR1 antag; counterscreen cell line, calcium fluorescence, antagonist mode; inhibition, % at 3 µM; 77% of 2,400 active; in the data active means inhibition above about 22%;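 further: CHO-Ga16 host cells stimulated with ATP at an EC80 level; 0% = agonist EC80 plus vehicle and 100% = vehicle without agonist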
TAAR1 ant conf: confirmation of human TAAR1 antagonists; shares compounds with TAAR1 antag; TAAR1-expressing cells, fluorescence antagonist read-out; inhibition, % at 3 µM; 40% of 2,400 active; in the data active means inhibition above about 49%;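 further: CHO-Ga16 host cells challenged with agonist PEA near its EC80; 0% = agonist at EC80 plus vehicle and 100% = vehicle with no agonist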
Ga16 ag counter: nonselective Ga16 agonism, counter-screen; shares compounds with TAAR1 antag; Ga16-expressing cells, calcium fluorescence, agonist counterscreen; activation, % at 3 µM; 18% of 2,400 active; AID 651953; in the data active means activation above about 12%;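 further: 0% = vehicle wells and 100% = saturating stimulus response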
TAAR1 ag counter: activates human TAAR1 in antagonist counter-screen; shares compounds with TAAR1 antag; hTAAR1 cell line, fluorescence activation, agonist mode; activation, % at 3 µM; 2% of 2,400 active; AID 651955; in the data active means activation above about 37%;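 further: CHO cells stably expressing TAAR1 with calcium dye readout; 0% = DMSO vehicle and 100% = full agonist response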
* marks the source's active call; other numbers are inactive results; / = no result shown; ! = not confirmed by another sample. Hits are enriched below; roughly 4.5% of the tested compounds scored in any of these assays.

SMILES | OX1R antag-1 | TAAR1 agonist | CHO parental Ca | OX1R antag-2 | TAAR1 antag | GPR7 antagonist | TAAR1 nonsel count | TAAR1 ant conf | Ga16 ag counter | TAAR1 ag counter
CCC(C)Sc1cccc(-c2nc3ccc(C)cn3c2NC2CCCCC2)c1 (stereo not drawn) | 13 | 24 | 0 | -70 | 57*! | / | 35* | 49* | 11 | 15
O=C(N=Nc1c(O)n(Cc2ccccc2)c2ccccc12)c1ccc(O)cc1 | 10 | 3 | -24 | -10 | 51* | -3 | 21 | 32 | 3 | -3
O=C1NC(=Nc2ccccc2)S/C1=C\c1cccn1-c1ccccc1 | 60* | 4 | -2 | 17 | 73* | 17 | 32* | 43 | 3 | 2
COC(=O)[C@@]12C[C@@H](CC(=O)NCc3ccccc3)C(=O)N(Cc3ccccc3)C1=CCC(C)(C)C2 | / | 1 | / | / | -14 | / | / | / | / | /
CS(=O)(=O)N1CCN(c2ccccc2NC(=S)NC(=O)c2ccco2)CC1 | -2 | 16 | -20 | -18 | 49* | -5 | 29* | 44 | 9 | 8
C[C@H](NS(=O)(=O)c1ccc(F)cc1)C(=O)OCC(=O)c1c(N)n(C)c(=O)n(C)c1=O | 0 | 14 | 6 | -5 | 14 | / | / | / | / | /
C=C(C)COc1ccc(-c2[nH]ncc2-c2ccccc2)c(O)c1 | 1 | 20 | -3 | 13 | 60* | -16 | -1 | 9 | 1 | 12
Cc1ccc(-c2cc(C(=O)Nc3cc(C)ccc3O)no2)cc1 | 1 | 1 | -2 | -1 | 4 | -17 | / | / | / | /
CC(C)(C)OC(=O)C[C@@H]1C/C=C\C[C@@H](CC(=O)N[C@H](CO)Cc2ccccc2)C(=O)NC[C@H](c2ccccc2)OC1=O | 11 | 16 | -7 | 4 | 53* | / | 23* | 41 | 6 | 7
COC(=O)c1ccccc1Oc1cc(C(F)(F)F)nc(-c2ccccn2)n1 | 21 | -1 | -10 | -14 | -14 | / | / | / | / | /
C[C@H](CO)N1C[C@H](C)[C@@H](CN(C)S(C)(=O)=O)OCc2cn(nn2)CCCC1=O | / | 0 | / | / | 8 | / | / | / | / | /
O=C(CCn1nc(-c2ccccc2)ccc1=O)N1CCN(c2ccccc2)CC1 | 10 | 8 | -12 | -17 | 10 | 1 | / | / | / | /
CC1CCCC(=NNc2ccc3ccccc3n2)C1 (stereo not drawn) | / | 0 | / | / | 6 | / | / | / | / | /
C=C(C)C1CCC(C)=C1COC(=O)Nc1ccccc1 (stereo not drawn) | 22 | 21 | -27 | -3 | 53* | -6 | -2 | 2 | -1 | -3
COc1cc2cc(CN(Cc3nnnn3Cc3ccco3)C3CCCCC3)c(=O)[nH]c2cc1OC | 47 | 9 | -12 | 0 | 4 | 4 | / | / | / | /
CC[C@@H](C)[C@@H](C(=O)N1CCN(C(=O)OC(C)(C)C)CC1)n1cc(CCCCNC(=O)OC(C)(C)C)nn1 | 32 | 25 | -15 | -13 | 69* | -24 | 42* | 61* | 13* | 13
COc1ccc(CCNC(=O)CN(c2cc(OC)ccc2OC)S(=O)(=O)c2ccccc2)cc1 | 28 | 9 | -30 | -22 | 50* | -12 | 30* | 35 | 5 | 4
COc1cccc(C(=O)Nc2ccc(C(=O)c3ccccc3)cc2)c1 | 40 | 7 | 9 | 19 | 67* | 8 | 32* | 41 | 8 | 2
CC(=O)Nc1ccc(CN2C(=O)C(CCc3ccccc3)ON=C2c2cnccn2)cc1 (stereo not drawn) | / | 20 | / | / | 76* | / | 29* | 54* | 11 | 10
CC(C)CNc1cccc2c1S(=O)(=O)N(Cc1cccc(F)c1)[C@@H](C)[C@H](c1ccccc1)O2 | / | 0 | / | / | 3 | / | / | / | / | /
COc1cc(/C=N/NC(=O)c2cccc(NC(=O)c3ccccc3)c2)ccc1O | 11 | 14 | -23 | -14 | 65* | -6 | 31* | 57* | 7 | 7
CCc1nc2c(OCc3ccccc3)cccn2c1N(Cc1ccccc1)C(C)=O | / | -3 | / | / | -19 | / | / | / | / | /
N#Cc1ccc(-c2csc(NC(=O)/C=C/c3cccs3)n2)cc1 | 30 | 3 | -20 | -24 | 61* | -6 | 40* | 52* | 9 | 4
Cc1ccc([C@H]2N[C@]3(CCCN(Cc4ccc(Br)cc4)C3=O)[C@H]3C(=O)N(Cc4ccccc4)C(=O)[C@@H]23)cc1 | / | 2 | / | / | 0 | / | / | / | / | /
Cc1ccc(NC(=O)C2CCN(S(=O)(=O)c3cccs3)CC2)cc1 | -3 | 1 | -4 | -21 | 19 | 0 | / | / | / | /
SMILES | OX1R antag-1 | TAAR1 agonist | CHO parental Ca | OX1R antag-2 | TAAR1 antag | GPR7 antagonist | TAAR1 nonsel count | TAAR1 ant conf | Ga16 ag counter | TAAR1 ag counter
CCN(CC)C(=O)c1cccc(-c2csc(C(C)(O)c3cccc(OC)c3)n2)c1 (stereo not drawn) | / | 13 | / | / | 78* | / | 46* | 59* | 15* | 15
Nc1nc2c(ncn2[C@@H]2O[C@H](C(=O)NCC(c3ccccc3)c3ccccc3)[C@@H](O)[C@H]2O)c(=O)[nH]1 | / | 1 | / | / | -11 | / | / | / | / | /
O=C(N[C@H](Cc1ccccc1)C(=O)NCc1ccccn1)[C@H]1O[C@@H](n2ccc(=O)[nH]c2=O)[C@H](O)[C@@H]1O | / | 1 | / | / | -9 | / | / | / | / | /
O=C(Nc1ccc(C(=O)O)cc1)/C(=C\C=C\c1ccccc1)NC(=O)c1ccccc1Cl | 32 | 3 | -13 | 1 | 58* | -9 | 23* | 30 | 6 | 6
COc1ccc(NC(=O)c2cc(-c3cccs3)on2)cc1 | 25 | 2 | 16 | -4 | -15 | 2 | / | / | / | /
O=C(c1nn(Cc2ccccc2)c(=O)c2ccccc12)N1CCN(C/C=C/c2ccccc2)CC1 | 20 | 10 | -23 | -18 | 50* | -4 | 18 | 27 | 3 | 4
Cc1cc(N2CCN(CC(C)(C)O)C[C@H]2C)ccc1N1CCN(Cc2ccccc2)[C@@H](C)C1 | / | 2 | / | / | -24 | / | / | / | / | /
O/N=C(\c1ccccn1)C1CC1c1ccccc1 (stereo not drawn) | 18 | -2 | -4 | -13 | -1 | -10 | / | / | / | /
Cc1c([N+](=O)[O-])cc(C(=O)Nc2ccc(NC(=O)c3ccco3)cc2)cc1[N+](=O)[O-] | 15 | 36 | -11 | -12 | 37 | -7 | / | / | / | /
CCCCCCN1C=C/C(=C\C=C(C#N)C#N)c2ccccc21 | 46 | 10 | -1 | 10 | 13 | -6 | / | / | / | /
C=CCNc1ccc2c(c1)OC[C@@H](CC(C)C)NS2(=O)=O | / | -2 | / | / | 3 | / | / | / | / | /
